Screening results from PubChem.
An excerpt weighted towards active compounds, which were near 2.3% of everything screened.
MT1-MMP act inh: blockers of MT1-MMP proenzyme processing, primary screen, HT1080 RFP-PRO-GFP cells, GFP/RFP fluorescence; GFP/RFP ratio fluorescence, overnight; percent of plate control window, DMSO zero; GFP/RFP ratio change, % at 20 µM; 360,000 tested, 0.061% active; AID 651647, 2012;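 active = GFP/RFP ratio change of at least 30% with cell ATP level not reduced by more than half and red fluorescence within 50% of control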
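Compound: 20 µM single dose, 1% DMSO / System: HT1080 RFP-PRO-GFP cells / Controls: DMSO and RFP-L50D-GFP cell wells / Read-out basis: GFP/RFP fluorescence ratio / Schedule: overnight compound exposure at 37 °C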
CSN deneddyl inh: inhibitors of CSN-mediated cullin deneddylation, primary screen, biochemical, fluorescence polarization, uHTS | COP9 signalosome complex subunit 5 (Homo sapiens), Q92905 | Purified CSN, SCF-Nedd8-OG deneddylation | inhibition, % at 12.5 µM | 360,000 tested, 0.38% active;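 active = pattern-corrected inhibition above about 35%, with an unprinted fluorescence ratio check between 0.5 and 1.5, limit read from the data, passing the limit was not always enough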
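Assay system: purified human Csn5 enzyme expressed in HEK293T cells; measure: % inhibition; also added: SCFSkp2-Nedd8OG substrate at 10 nM final; technique: fluorescence polarization; times: reaction 90 min, room temperature; medium: Tris buffer pH 7.5, NaCl, DTT, Tween-20, trehalose, ovalbumin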
SUMO1-SIM PPI: modulators of SUMO1 protein-protein interactions, primary screen, biochemical, uHTS; Small ubiquitin-related modifier 1 (Homo sapiens), P63165; SUMO1 binding to a labelled peptide, TR-FRET, 1 h; inhibition, % at 20 µM; 360,000 tested, 0.33% active; AID 602429, 2012; in the data active = inhibition above about 37%
DNMT1 block: human DNMT1 methyltransferase inhibitors, primary screen, biochemical, molecular beacon, fluorescence, HinP1I cleavage, uHTS; 360,000 tested, 0.83% active; DNA (cytosine-5)-methyltransferase 1 (Homo sapiens), P26358; inhibition (reported as % activation of signal), % at 10 µM
Target sequence (P26358 504-1616 limits assumed): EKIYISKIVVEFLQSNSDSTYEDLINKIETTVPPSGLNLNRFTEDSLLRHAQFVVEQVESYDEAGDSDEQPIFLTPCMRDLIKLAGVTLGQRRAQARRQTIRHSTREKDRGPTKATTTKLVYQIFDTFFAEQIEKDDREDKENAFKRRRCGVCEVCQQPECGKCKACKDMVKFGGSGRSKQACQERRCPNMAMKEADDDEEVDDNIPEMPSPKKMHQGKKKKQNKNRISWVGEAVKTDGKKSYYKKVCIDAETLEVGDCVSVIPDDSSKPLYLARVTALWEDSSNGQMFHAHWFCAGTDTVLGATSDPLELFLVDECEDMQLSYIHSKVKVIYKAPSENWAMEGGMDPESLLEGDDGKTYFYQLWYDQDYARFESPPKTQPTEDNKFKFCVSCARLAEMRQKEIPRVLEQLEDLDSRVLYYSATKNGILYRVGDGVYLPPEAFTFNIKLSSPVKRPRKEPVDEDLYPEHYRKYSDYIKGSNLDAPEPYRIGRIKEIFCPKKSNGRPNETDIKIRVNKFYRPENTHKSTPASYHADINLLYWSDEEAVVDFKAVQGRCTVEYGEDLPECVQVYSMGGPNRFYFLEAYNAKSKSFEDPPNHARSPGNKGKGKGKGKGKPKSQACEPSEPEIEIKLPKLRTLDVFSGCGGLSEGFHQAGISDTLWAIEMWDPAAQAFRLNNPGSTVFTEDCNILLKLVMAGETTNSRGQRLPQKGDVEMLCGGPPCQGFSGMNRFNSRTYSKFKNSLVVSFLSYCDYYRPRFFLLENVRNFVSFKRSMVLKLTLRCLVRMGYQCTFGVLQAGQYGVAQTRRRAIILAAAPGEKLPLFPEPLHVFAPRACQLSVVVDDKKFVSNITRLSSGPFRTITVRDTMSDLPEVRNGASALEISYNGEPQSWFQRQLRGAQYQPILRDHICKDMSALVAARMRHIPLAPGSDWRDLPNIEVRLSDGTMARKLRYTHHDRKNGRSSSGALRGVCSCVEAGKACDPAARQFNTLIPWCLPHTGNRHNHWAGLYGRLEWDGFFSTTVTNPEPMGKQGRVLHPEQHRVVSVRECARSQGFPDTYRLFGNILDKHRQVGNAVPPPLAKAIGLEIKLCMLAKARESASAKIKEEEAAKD
Rpn11 inh: Rpn11 (PSMD14) deubiquitinase inhibitors, primary screen, biochemical, fluorescence polarization, uHTS; 26S proteasome non-ATPase regulatory subunit 14 (Homo sapiens), O00487; human 26S proteasome, Ub4-pepOG fluorescence polarization; 20S core pre-blocked with epoxomicin; inhibition, % at 20 µM; 360,000 tested, 0.59% active; AID 588493, 2011;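 active = inhibition at 20 µM, scaled to each plate's controls, above about 33%, limit read from the data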
SKN-1 block: suppressors of acrylamide-induced Pgst-4::GFP reporter in worms, primary screen, SKN-1 inhibitor project, whole organism, uHTS, GFP/RFP fluorescence ratio, strain VP596; AID 624304, 2012; inhibition, % at 21.8 µM; 360,000 tested, 0.49% active; C. elegans VP596 Pgst-4::GFP/RFP ratio, 24 h;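 active = interference check ratio from 0.5 to 1.5 plus GFP to RFP signal ratio inhibition reaching or exceeding a fixed threshold, cut at about 30% in these data, passing the limit was not always enough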
Rpn11 inh conf: Rpn11 (PSMD14) deubiquitinase inhibitors, confirmation, biochemical, fluorescence polarization, single concentration; purified human 26S proteasome, Ub4-pepOG fluorescence polarization; proteasome pretreated with epoxomicin; shares compounds with Rpn11 inh; 1,900 tested, 29% active; inhibition, % at 20 µM; in the data active = inhibition above about 40%
MMP-2 counter-1: MMP-2 enzyme inhibition, confirmation, counter-screen for RPN11 inhibitor project, biochemical, fluorescence, single concentration | shares compounds with Rpn11 inh | recombinant MMP-2, FRET peptide cleavage fluorescence | inhibition, % at 20 µM | 1,900 tested, 4% active | AID 602330, 2012; in the data active = inhibition above about 40%;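 also: human MMP-2 activated beforehand with APMA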
Thrombin FP: bovine thrombin protease inhibition, confirmation, counter-screen for Rpn11 inhibitor project, biochemical, fluorescence polarization, single concentration; shares compounds with Rpn11 inh; 1,900 tested, 13% active; bovine thrombin cleavage of Ub4-pepOG; inhibition, % at 20 µM;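 active = mean inhibition at least 40% at 20 µM, or signal 3 deviations below plate average, so some actives read negative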
MT1-MMP act val: MT1-MMP activation inhibitors, hit retest, confirmation, single concentration, fluorescence, HT1080 RFP-PRO-GFP cells | inhibition, % at 20 µM | AID 652235, 2013 | shares compounds with MT1-MMP act inh | GFP and RFP fluorescence ratio, overnight | 200 tested, 10% active;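 active = inhibition of at least 50% in the primary cell screen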
CSN deneddyl val: Csn5 deneddylation inhibitors, confirmation, biochemical, fluorescence polarization, single concentration, SCF-Nedd8OG substrate | shares compounds with CSN deneddyl inh | Csn5 deneddylation of SCF-Nedd8OG, 90 min | inhibition, % at 16.6 µM | 540 tested, 62% active
MMP-2 counter-2: MMP-2 protease inhibition counter-screen, confirmation, counter-screen for CSN deneddylation inhibitor project, biochemical, fluorescence, single concentration; shares compounds with CSN deneddyl inh; recombinant MMP-2, FRET substrate fluorescence, 60 min; inhibition, % at 16.6 µM; 540 tested, 33% active; AID 720655, 2013;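 active = corrected plate-normalized z-score of 5 or more, or -5 or less, or inhibition of 15% or more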
Thrombin cntr: blocks bovine thrombin in a CSN deneddylation counter-screen. shares compounds with CSN deneddyl inh. bovine thrombin cleavage of Ub4-pepOG, fluorescence polarization. inhibition, % at 16.6 µM. 540 tested, 49% active;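 active = inhibition at or above a set limit, with a fluorescence interference ratio between 0.5 and a set maximum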
Numbers stand for hits; – = inactive; · = no result given; ! = not active in a repeat. Rule as the data show it, unless noted: active = inhibition above about 50%; inactive = the rest.

SMILES	MT1-MMP act inh	CSN deneddyl inh	SUMO1-SIM PPI	DNMT1 block	Rpn11 inh	SKN-1 block	Rpn11 inh conf	MMP-2 counter-1	Thrombin FP	CSN deneddyl val	MMP-2 counter-2	Thrombin cntr	others
COc1ccccc1-n1cnc2c(c1=O)c1nc3ccccc3nc1n2-c1ccc(C)cc1	–	47.3	–	–	89.7	–	–	–	–	98.9	–	–
Cc1nc(SCc2nc3cc(Cl)c(F)cc3[nH]2)c2oc3ccccc3c2n1	–	35.6	–	–	75.4	–	63.9	–	–	85.8	–	–
CCCn1cc(SCC(=O)NC2CCCC2)c2ccccc21	–	–	–	–	–	–	·	·	·	·	·	·
CC1(C)CC[C@]2(C(=O)O)CC[C@]3(C)C(=CC[C@@H]4[C@@]5(C)CC[C@H](O)C(C)(C)[C@@H]5CC[C@]43C)[C@@H]2C1	–	–	–	–	–	–	·	·	·	·	·	·
O=C(N/N=C/c1ccccn1)c1cc(-c2ccc3ccccc3c2)n[nH]1	–	41	–	–	137	–	85	–	58	·	20	17
CS(=O)(=O)C1=NSC2=NC(=O)/C(=C\c3cccn3-c3ccc(Cl)cc3)C(=N)N21	–	99.9	–	–	46.6	–	76.5	–	120.2	–	25.8	49.6
COc1ccc(N(C)S(=O)(=O)c2ccc(C)cc2)c([N+](=O)[O-])c1	–	–	–	–	–	–	·	·	·	·	·	·
Brc1ccc(-c2noc(COc3ccc4c(c3)CCC4)n2)o1	–	–	–	–	–	–	·	·	·	·	·	·
Cc1nc(C)c(-c2csc(Nc3ccc(S(N)(=O)=O)cc3)n2)s1	–	–	–	–	–	–	·	·	·	·	·	·
Cc1ccccc1-c1csc(C(O)c2cccnc2)n1 (stereo not drawn)	–	–	–	–	–	–	·	·	·	·	·	·
N=C1/C(=C\c2ccc(-c3cccc(Cl)c3)o2)C(=O)N=C2SC=C(c3ccccc3)N12	–	37.8	–	60.9	65.9	–	73.3	–	48.8	64.5	–	23.4
CC(SCc1nc2sc3c(c2c(=O)[nH]1)CCCC3)C(=O)Nc1ccccn1 (stereo not drawn)	–	–	–	–	45	–	–	–	–	·	·	·
O=C(O)CCCN1C(=O)/C(=C/c2ccc(-c3nc4ccccc4s3)o2)SC1=S	–	121.9	–	103.6	184.6	–	43.7	–	–	·	–	–
O=[N+]([O-])c1ccc(N2CCCCC2)s1	32	–	–	–	54	–	44	–	–	·	·	·	MT1-MMP act val=–
Cc1[nH]c2ccccc2c1/C=N/Nc1ccc([N+](=O)[O-])cc1	–	49	–	–	119	–	83	–	81	75	–	44
CCN1CCN(Cc2ccc(NC(=O)c3cc(NC(=O)c4cncc(-c5ccc(C#N)cc5)c4)cc(OC)c3)cc2C(F)(F)F)CC1	–	138!	–	–	64	–	56	–	60	–	17	–
O=C(O)/C=C/c1cn(-c2ccccc2)nc1-c1cc2ccccc2oc1=O	–	–	–	–	–	–	·	·	·	·	·	·
CC(C)Nc1ncnc2c1ncn2[C@H]1CN(Cc2ccc(F)cc2)C[C@@H](CO)O1	–	–	–	–	–	–	·	·	·	·	·	·
NS(=O)(=O)c1cc(C(=O)NC2CCSc3ccccc32)ccc1Cl (stereo not drawn)	–	64	121	84	106	–	98	–	61	–	–	49
Cc1ccc(NC(=O)C(C)SCc2nc3sc(C)c(C)c3c(=O)[nH]2)nc1 (stereo not drawn)	–	–	–	–	–	–	·	·	·	·	·	·
COC(=O)c1cccc(N2C(=O)C[C@](Sc3ccc(C)cc3)(C(=O)OC)[C@H]2c2ccccc2)c1	–	–	–	·	·	–	·	·	·	·	·	·
COc1ccc(N2CCN(Cc3nc4scc(-c5cccs5)c4c(=O)[nH]3)CC2)cc1	–	–	–	–	58	–	–	–	–	·	·	·
N#C/C(=C\c1ccc(O)c(O)c1)C(=O)N1CCc2ccccc21	–	–	–	–	65	–	70	–	–	·	·	·
O=C(Nc1ccc(C2=NCCN2)cc1)c1ccc(C(=O)Nc2ccc(C3=NCCN3)cc2)c([N+](=O)[O-])c1	–	117	96	–	73	–	–	61	–	–	86	–
O=C(Nc1ccc(S(=O)(=O)Nc2ccccc2)cc1)C1COc2ccccc2O1 (stereo not drawn)	31	–	–	–	62	–	–	–	–	·	·	·	MT1-MMP act val=–
